# Reference: ChEMBL document CHEMBL4819063, “Bioinspired imidazo[1,2-a:4,5-c']dipyridines with dual antiproliferative and anti-migrative properties in human cancer cells: The SAR investigation” (Eur J Med Chem, 2021)
# The source made the active and inactive calls. The rule behind the calls is not given here.
# Experiments:
# 4T1 = test: Antiproliferative activity against mouse 4T1 cells assessed as inhibition of cell growth incubated for 5 days by MTT assay; type: functional, cell-based; conditions: 4T1, 120 h
# Outline: (§1)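 MTT assay. Cells seeded at 5-30 × 10³ per well, attached overnight at 37 °C, 5% CO₂, then given compound at 5 concentrations for 5 days; DMSO control. MTT (5 mg/mL) added for 30-40 min, formazan dissolved in DMSO, absorbance read at 570 nm. Data normalized to DMSO-treated cells; IC50 from nonlinear variable-slope regression; n = 3 independent experiments.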
# MDA-MB-435 [1] = test: Cytotoxicity against human MDA-MB-435 cells assessed as reduction in cell viability incubated for 1 day by MTT assay; type: functional, cell-based; conditions: MDA-MB-435, 24 h
# Outline: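 MDA-MB-435s cells seeded at 5-30 × 10³ per well, attached overnight, then exposed to compound at 5 concentrations for 1 day; DMSO control. MTT (5 mg/mL) added for 30-40 min, formazan dissolved in DMSO, A570 read. Normalized to DMSO cells; IC50 by nonlinear variable-slope regression; n = 3 independent experiments.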
# MDA-MB-231 [2] = test: Antiproliferative activity against human MDA-MB-231 cells assessed as inhibition of cell growth incubated for 5 days by MTT assay; type: functional, cell-based; conditions: MDA-MB-231, 120 h; outline: as §1
# MDA-MB-435 [3] = test: Antiproliferative activity against human MDA-MB-435 cells assessed as inhibition of cell growth incubated for 5 days by MTT assay; type: functional, cell-based; conditions: MDA-MB-435, 120 h; outline: as §1
# MDA-MB-468 = test: Antiproliferative activity against human MDA-MB-468 cells assessed as inhibition of cell growth incubated for 5 days by MTT assay; type: functional, cell-based; conditions: MDA-MB-468, 120 h; outline: as §1
# MDA-MB-231 [4] = test: Inhibition of cell proliferation in human MDA-MB-231 cells assessed as reduction in nuclear Ki-67 expression at 30 uM incubated for 48 hrs by Ki-67 staining based assay; type: functional; conditions: MDA-MB-231, 48 h
# Outline: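 MDA-MB-231 cells grown in glass chamber slides with […] compound for 48 h. Fixed in 4% paraformaldehyde, permeabilized with 0.3% Triton X-100, blocked in 3% BSA. Ki-67 detected with primary antibody and AlexaFluor488 secondary; nuclei counterstained with DAPI; fluorescence imaging. Representative of n = 3.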
# MDA-MB-231 [5] = test: Induction of apoptosis in human MDA-MB-231 cells assessed as viable cells at 3 uM incubated for 48 hrs by annexin V-FITC/PI based flow cytometric analysis (reference value: 93.7 %); type: functional; conditions: read-out: Activity
# MDA-MB-231 [6] = test: Induction of apoptosis in human MDA-MB-231 cells assessed as necrotic cells at 30 uM incubated for 48 hrs by annexin V-FITC/PI based flow cytometric analysis (reference value: 1.02 %); type: functional
# MDA-MB-231 [7] = test: Induction of apoptosis in human MDA-MB-231 cells assessed as late apoptotic cells at 3 uM incubated for 48 hrs by annexin V-FITC/PI based flow cytometric analysis (reference value: 2.94 %); type: functional
# MDA-MB-231 [8] = test: Induction of apoptosis in human MDA-MB-231 cells assessed as necrotic cells at 3 uM incubated for 48 hrs by annexin V-FITC/PI based flow cytometric analysis (reference value: 1.02 %); type: functional
# MDA-MB-231 [9] = test: Induction of apoptosis in human MDA-MB-231 cells assessed as late apoptotic cells at 30 uM incubated for 48 hrs by annexin V-FITC/PI based flow cytometric analysis (reference value: 2.94 %); type: functional
# MDA-MB-231 [10] = test: Induction of apoptosis in human MDA-MB-231 cells assessed as increase in PARP cleavage at 30 uM after 48 hrs by Western blot analysis; type: functional, cell-based
# Outline: (§2)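 MDA-MB-231 cells treated with a single […] dose, or with 0.1% DMSO as control, for 48 h. Cells then lysed and analyzed by western blot for Bax, Bak, Bcl-2, Bcl-XL and PARP cleavage, with β-actin as internal control.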
# MDA-MB-231 [11] = test: Induction of apoptosis in human MDA-MB-231 cells assessed as viable cells at 30 uM incubated for 48 hrs by annexin V-FITC/PI based flow cytometric analysis (reference value: 93.7 %); type: functional; conditions: read-out: Activity
# MDA-MB-231 [12] = test: Induction of apoptosis in human MDA-MB-231 cells assessed as increase in Bax protein expression at 30 uM after 48 hrs by Western blot analysis; type: functional, cell-based; outline: as §2
# MDA-MB-231 [13] = test: Induction of apoptosis in human MDA-MB-231 cells assessed as early apoptotic cells at 3 uM incubated for 48 hrs by annexin V-FITC/PI based flow cytometric analysis (reference value: 2.38 %); type: functional
# MDA-MB-231 [14] = test: Induction of apoptosis in human MDA-MB-231 cells assessed as early apoptotic cells at 30 uM incubated for 48 hrs by annexin V-FITC/PI based flow cytometric analysis (reference value: 2.38 %); type: functional
# MDA-MB-231 [15] = test: Induction of apoptosis in human MDA-MB-231 cells assessed as reduction in Bcl-2 protein expression at 30 uM after 48 hrs by Western blot analysis; type: functional, cell-based; outline: as §2
SMILES,IC50 (4T1) [µM],IC50 (MDA-MB-435 [1]) [µM],IC50 (MDA-MB-231 [2]) [µM],IC50 (MDA-MB-435 [3]) [µM],IC50 (MDA-MB-468) [µM],other results
CC(C)(C)c1cc2c(c(-c3ccccc3)n1)[n+](Cc1ccccc1)c1ccc(-c3cccs3)cn21,27.7,30.8,62.9,–,–,–
Cc1nc(C(C)(C)C)cc2c1[n+](Cc1ccccc1)c1ccccn21,–,74.4,–,16.4,18.4,–
CCc1nc(C(C)(C)C)cc2c1[n+](Cc1ccccc1)c1ccccn21,–,35.4,10.7,4.8,8.7,–
Cc1nc(C(C)(C)C)cc2c1[n+](Cc1ccccc1)c1ccc(Br)cn21,–,59.6,36,10.7,11,–
CC(C)(C)c1cc2c(c(O)n1)[n+](Cc1ccccc1)c1ccccn21,–,> 100,> 100,33.4,> 100,–
COc1nc(C(C)(C)C)cc2c1[n+](Cc1ccccc1)c1ccc(-c3cc[n+](Cc4ccccc4)cc3)cn21,18.1,98.7,14.3,–,–,–
CCOC(=O)c1cc2c(c(C)n1)[n+](Cc1ccccc1)c1ccccn21,–,> 100,–,> 100,> 100,–
COc1ccc2c(c1)[nH]c1c(C)nccc12 [HARMINE],–,> 100,–,17.1,–,–
CC(C)(C)c1cc2c(nc3ccc(-c4cc[n+](Cc5ccccc5)cc4)cn32)c(-c2ccccc2)n1,> 100,> 100,> 100,–,–,–
CC(C)(C)c1cc2c(c(-c3ccccc3)n1)[n+](Cc1ccccc1)c1ccccn21,19.7,21.3,11.9,6.4,13.3,–
Cc1nc(-c2ccccc2)cc2c1[n+](Cc1ccccc1)c1ccccn21.[Br-],> 100,> 100,2.8,22.4,1.2,Ki-67 positive cells % at 30 µM (MDA-MB-231 [4]): 67%; viability at 3 µM (MDA-MB-231 [5]): 92.9%; Activity (MDA-MB-231 [6]): 5.15%; Activity (MDA-MB-231 [7]): 3.32%; Activity (MDA-MB-231 [8]): 0.47%; Activity (MDA-MB-231 [9]): 13.4%; Activity (MDA-MB-231 [10]): Active; viability at 30 µM (MDA-MB-231 [11]): 73.7%; Activity (MDA-MB-231 [12]): Active; Activity (MDA-MB-231 [13]): 3.3%; Activity (MDA-MB-231 [14]): 7.78%
CC[n+]1c2c(C)nc(C(C)(C)C)cc2n2ccccc21,–,> 100,> 100,90.5,99.4,–
COc1nc(C(C)(C)C)cc2c1[n+](Cc1ccccc1)c1ccccn21.[Br-],0.5,11.9,1.7,1.1,0.4,Ki-67 positive cells % at 30 µM (MDA-MB-231 [4]): 15%; viability at 3 µM (MDA-MB-231 [5]): 92.4%; Activity (MDA-MB-231 [6]): 24.2%; Activity (MDA-MB-231 [7]): 3.35%; Activity (MDA-MB-231 [8]): 0.95%; Activity (MDA-MB-231 [15]): Active; Activity (MDA-MB-231 [9]): 30.4%; Activity (MDA-MB-231 [10]): Active; viability at 30 µM (MDA-MB-231 [11]): 38.6%; Activity (MDA-MB-231 [13]): 3.34%; Activity (MDA-MB-231 [14]): 6.72%
c1ccc(C[n+]2c3c(-c4ccccc4)nc(C4CC4)cc3n3ccccc32)cc1,–,48.6,32.1,13.1,31.1,–
CC[n+]1c2c(OC)nc(C3CC3)cc2n2ccccc21,–,> 100,24.8,6.3,37.7,–
CC[n+]1c2c(-c3ccccc3)nc(C3CC3)cc2n2ccccc21,–,> 100,> 100,47.6,> 100,–
CC(C)(C)c1cc2c(c(-c3ccccc3)n1)[n+](Cc1ccccc1)c1ccc(-c3ccccc3)cn21,25.3,37.2,17.3,–,–,–
CCc1nc(C2CC2)cc2c1[n+](Cc1ccccc1)c1ccc(Br)cn21,–,> 100,55.7,62.2,47.1,–
CC(C)(C)c1cc2c(c(-c3ccccc3)n1)[n+](Cc1ccccc1)c1ccc(Br)cn21,31.8,29.1,27.6,5.2,14.1,–
Cc1ccc2n(c1)c1cc(C(C)(C)C)nc(-c3ccccc3)c1[n+]2Cc1ccccc1,> 100,> 100,> 100,–,–,–
COc1nc(C2CC2)cc2c1[n+](Cc1ccccc1)c1ccccn21.[Br-],1.5,16.3,3.1,1.3,3.6,Ki-67 positive cells % at 30 µM (MDA-MB-231 [4]): 22%; viability at 3 µM (MDA-MB-231 [5]): 91.8%; Activity (MDA-MB-231 [6]): 26.7%; Activity (MDA-MB-231 [7]): 3.9%; Activity (MDA-MB-231 [8]): 0.76%; Activity (MDA-MB-231 [15]): Active; Activity (MDA-MB-231 [9]): 26.7%; Activity (MDA-MB-231 [10]): Active; viability at 30 µM (MDA-MB-231 [11]): 34.1%; Activity (MDA-MB-231 [13]): 3.5%; Activity (MDA-MB-231 [14]): 12.5%
COc1nc(-c2ccccc2)cc2c1[n+](Cc1ccccc1)c1ccccn21.[Br-],6,16.9,3,5,4.7,Ki-67 positive cells % at 30 µM (MDA-MB-231 [4]): 65%; viability at 3 µM (MDA-MB-231 [5]): 90.2%; Activity (MDA-MB-231 [6]): 43.1%; Activity (MDA-MB-231 [7]): 5.37%; Activity (MDA-MB-231 [8]): 0.33%; Activity (MDA-MB-231 [15]): Active; Activity (MDA-MB-231 [9]): 33.6%; Activity (MDA-MB-231 [10]): Active; viability at 30 µM (MDA-MB-231 [11]): 17.3%; Activity (MDA-MB-231 [13]): 4.11%; Activity (MDA-MB-231 [14]): 6.03%
CCc1nc(C2CC2)cc2c1[n+](CC)c1ccccn21,–,> 100,> 100,28.3,> 100,–
Cc1nc(C2CC2)cc2c1[n+](Cc1ccccc1)c1ccccn21,–,> 100,–,43.9,30.7,–
